Where “and” joins values, the source holds several entries; their conditions need not be identical. Equal entries are not always repeated.
Columns and labels:
recombinant BodoOBP10 [1] = target: T1, recombinant BodoOBP10 (Bradysia odoriphaga, UniProt A0A2S0X9G4); experiment: Competitive fluorescence binding assay with 1-NPN as reporter; conditions: competitive dissociation constant from IC50, 1-NPN reporter
T1 sequence (A0A2S0X9G4 20-144): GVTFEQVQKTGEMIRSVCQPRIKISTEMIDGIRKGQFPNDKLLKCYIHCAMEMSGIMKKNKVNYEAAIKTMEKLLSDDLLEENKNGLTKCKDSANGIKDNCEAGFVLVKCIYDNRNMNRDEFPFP
Procedure, shortened: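 Refolded, Ni-purified, tag-cleaved BodoOBP10 (2 µM stock, 20 mM Tris-HCl pH 7.4) was titrated with test compounds (1 mM methanol stocks) displacing the 1-NPN reporter. Ex 337 nm, em 350–500 nm. IC50 is the ligand concentration halving initial fluorescence. Ki = [IC50]/(1 + [1-NPN]/K1-NPN), using free 1-NPN and the protein/1-NPN dissociation constant. Triplicate means.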

male B. odoriphaga = conditions: ref Li et al. 2008; cited from earlier work
recombinant BodoOBP10 [2] = target: T1, recombinant BodoOBP10; experiment: Binding curve of the fluorescence reporter 1-NPN
Procedure, shortened: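 Recombinant BodoOBP10 was expressed in E. coli BL21(DE3) from pBM30 with 0.5 mM IPTG for 12 h at 28°C. Inclusion bodies were solubilised in 50 mM Tris pH 6.8 with 0.2% Triton X-100 and 6 M guanidine HCl. Protein was Ni-affinity purified and the His tag removed by enterokinase. Protein stock was 2 µM in 20 mM Tris-HCl pH 7.4; 1-NPN stock was 1 mM in methanol. Ex 337 nm, em 350–500 nm, 10-nm slit; triplicate means.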

B. odoriphaga females = conditions: ref Yang et al. 2019; cited from earlier work
[3] = test system: antennae of B. odoriphaga adult females; experiment: Electroantennogram; parameters: species or system Bradysia odoriphaga; conditions: odorant at 10 μg/μL, adult females 12 h after emergence
Procedure, shortened: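 30 nL of 6 μg/μL dsOBP10 or dsGFP was injected into one-day-old pupal abdomens; knockdown was checked by RT-qPCR in triplicate. Antennae of females 12 h post-emergence were detached, base on reference and tip on recording glass electrodes. Stimulus was 10 μl of a 10 μg/μL sulfur volatile on filter paper, pipetted after 10 s. Hexane control was given before and after. Ten replicates; one-way ANOVA with Tukey, means ± SE.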

[4] = test system: antennae of adult B. odoriphaga; conditions: ref Yang et al. 2019; cited from earlier work

| Structure (SMILES) | Ki (recombinant BodoOBP10 [1]) | behavioral responses in male B. odoriphaga (male B. odoriphaga) | Ki (recombinant BodoOBP10 [2]) [µM] | female oviposition (B. odoriphaga females) | EAG response in dsOBP10-injected insects compared with control (dsGFP-injected) [3] | EAG response in dsOBP10-injected insects compared with control (dsGFP-injected) ([3]; listed as diallyl disulﬁde) | EAG responses / antennal preference of B. odoriphaga adults [4] |
| --- | --- | --- | --- | --- | --- | --- | --- |
| CCCCCCCCCCCCCCCCC [n- Heptadecane, n-Heptadecane] | > 50 µM | can lead to behavioral responses |  |  |  |  |  |
| c1ccc(Nc2cccc3ccccc23)cc1 [1-NPN, N-phenyl-1-naphthylamine] |  |  | 0.78 |  |  |  |  |
| C=CCSSCC=C [Diallyl disulfide] | 8.01 µM and < 10 µM |  |  | stimulate female oviposition | significantly reduced | reduced | stimulate the EAG responses |
